Source: ChEMBL document CHEMBL1122055, “DL-threo-beta-Fluoroaspartate and DL-threo-beta-fluoroasparagine: selective cytotoxic agents for mammalian cells in culture” (J Med Chem, 1982)
Several values for one entry are separate records, joined by “and”; a condition that tells them apart may be missing. Identical values can stand only once.

Key:
H4 [1] = assay: Tested for its reversal effect on growth of H4 cells at 40 ug/mL concentrations of L-aspargine and DL-threo-beta-fluoroaspartate; assay type: functional
Procedure, shortened: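 H4 hepatoma cells seeded at 8×10^3 per 35-mm dish in F 10+ medium. On day 4, the medium was renewed and treatments started, including L-aspartate or L-asparagine. Incubation 72 h, then Lowry total cell protein per dish. Results reported as % of untreated control, mean of duplicate dishes.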

GH3 [2] = assay: Tested for its cytotoxic effect on the growth of the cell strain GH3 (2 x 10e 4 (F 10+)) at 50 ug/mL dose; assay type: functional, Rattus norvegicus
Procedure, shortened: (§1)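 Cells plated in 35-mm dishes at the stated density and medium (F 10+: Ham's F10 + 15% horse serum + 2.5% fetal calf serum; MEM+: Eagle's MEM + 5% horse + 5% fetal calf serum), grown 3 days. All strains then switched to F 10+ before treatment and incubated 4 days. Growth read as total cell protein per dish (Lowry, bovine albumin standard). Single determinations; experiment repeated twice.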

GH4-C1 [3] = assay: Tested for its cytotoxic effect on the growth of the cell strain GH4C1 (8 x 10e 4 (F 10+)) at 50 ug/mL dose; assay type: functional, Rattus norvegicus; procedure, shortened: as §1
MH1C1 [4] = assay: Tested for its cytotoxic effect on the growth of the cell strain MH1C1 (1 x 10e 4 (F 10+)) at 50 ug/mL dose; assay type: functional; procedure, shortened: as §1
H4 [5] = assay: Tested for its cytotoxic effect on the growth of the cell strain H4 (8 x 10e 3 (MEM)) at 50 ug/mL dose; assay type: functional; procedure, shortened: as §1
R5 [6] = assay: Tested for its cytotoxic effect on the growth of the cell strain R5 (1 x 10e 3 (F 10+)) at 50 ug/mL dose; assay type: functional; procedure, shortened: as §1
MH1C1 [7] = assay: Tested for its cytotoxic effect on the growth of the cell strain MH1C1 (1 x 10e 4 (F 10+)) at 10 ug/mL dose; assay type: functional; procedure, shortened: as §1
GH4-C1 [8] = assay: Tested for its cytotoxic effect on the growth of the cell strain GH4C1 (8 x 10e 4 (F 10+)) at 10 ug/mL dose; assay type: functional, Rattus norvegicus; procedure, shortened: as §1
7800C1 cell line [9] = assay: Tested for its cytotoxic effect on the growth of the cell strain 7800C1 (1 x 10e 4 (MEM)) at 50 ug/mL dose; assay type: functional, Rattus norvegicus; procedure, shortened: as §1
7800C1 cell line [10] = assay: Tested for its cytotoxic effect on the growth of the cell strain 7800C1 (1 x 10e 4 (MEM)) at 10 ug/mL dose; assay type: functional, Rattus norvegicus; procedure, shortened: as §1
R5 [11] = assay: Tested for its cytotoxic effect on the growth of the cell strain R5 (1 x 10e 3 (F 10+)) at 10 ug/mL dose; assay type: functional; procedure, shortened: as §1
H4 [12] = assay: Tested for its cytotoxic effect on the growth of the cell strain H4 (8 x 10e 3 (MEM)) at 10 ug/mL dose; assay type: functional; procedure, shortened: as §1
H4 [13] = assay: Tested for its reversal effect on growth of H4 cells at 50 ug/mL concentrations of L-aspargine and DL-threo-beta-fluoroaspartate; assay type: functional
Procedure, shortened: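 Rat hepatoma H4 cells seeded at 1.4×10^4 per 35-mm dish in MEM+. On day 4, fresh MEM+ was added, with treatments including L-aspartate or L-asparagine. Exposure 66 h, then total cell protein per dish measured by Lowry. Results expressed as % of untreated control protein, mean of duplicate dishes.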

GH3 [14] = assay: Tested for its cytotoxic effect on the growth of the cell strain GH3 (2 x 10e 4 (F 10+)) at 10 ug/mL dose; assay type: functional, Rattus norvegicus; procedure, shortened: as §1
H4 (Rattus norvegicus) [15] = assay: Tested for its reversal effect on growth of H4 cells at 133 ug/mL concentrations of L-aspargine and DL-threo-beta-fluoroaspartate
H4 (Rattus norvegicus) [16] = assay: Tested for its reversal effect on growth of H4 cells at 330 ug/mL concentrations of L-aspargine and DL-threo-beta-fluoroaspartate
[17] = system: 7800C1 (Rattus norvegicus); assay: Compound was tested for its uptake by the 7800C1 cells
[18] = Distribution of radioactivity derived form [C14]-labeled compound taken up by 7800C1 cells; total uptake; assay type: ADME
Procedure, shortened: (§2)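 7800C₁ cells in 100-mm dishes in MEM⁺; on day 4 medium renewed, and 6 h later ¹⁴C-labeled amino acid added to duplicate dishes for 12 h. Washed cells fractionated with 10% trichloroacetic acid (3 h, 0 °C) into acid-soluble material, then hot 5% acid (82 °C, 30 min) to release nucleic acid, leaving a protein pellet on glass-fiber filter. Scintillation counting; nmol/10⁶ cells, mean of duplicates.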

[19] = Percent recovery form [C14]-labeled compound taken up by 7800C1 cells; assay type: ADME; details: rat; procedure, shortened: as §2
GH4-C1 [20] = assay: Compound was tested for its uptake by the GH4C1 cells; assay type: functional, Rattus norvegicus
Procedure, shortened: (§3)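 Cells plated in 100-mm dishes in F 10⁺; on day 4 medium replaced with fresh F 10⁺, and 3 h later ¹⁴C-labeled amino acid added to duplicate dishes. 6 h incubation, then monolayer washed in cold 0.9% NaCl, cells scraped off, and radioactivity counted by liquid scintillation. Uptake expressed as nmol/10⁶ cells from cell counts on untreated dishes; mean of duplicates.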

MH1C1 [21] = assay: Compound was tested for its uptake by the MH1C1 cells; assay type: functional; procedure, shortened: as §3
Jensen sarcoma = assay: Compound was tested for its uptake by the Jensen sarcoma cells; assay type: functional, Rattus norvegicus; procedure, shortened: as §3
H4 (Rattus norvegicus) [22] = assay: Compound was tested for its uptake by the H4 cells
MH1C1 [23] = assay: Tested for its cytotoxic effect on the growth of the cell strain MH1C1 (1 x 10e 4 (F 10+)) at 5 ug/mL dose; assay type: functional; procedure, shortened: as §1
MH1C1 [24] = assay: Tested for its cytotoxic effect on the growth of the cell strain MH1C1 (1 x 10e 4 (F 10+)) at 2 ug/mL dose; assay type: functional; procedure, shortened: as §1
GH4-C1 [25] = assay: Tested for its cytotoxic effect on the growth of the cell strain GH4C1 (8 x 10e 4 (F 10+)) at 20 ug/mL dose; assay type: functional, Rattus norvegicus; procedure, shortened: as §1
GH4-C1 [26] = assay: Tested for its cytotoxic effect on the growth of the cell strain GH4C1 (8 x 10e 4 (F 10+)) at 2 ug/mL dose; assay type: functional, Rattus norvegicus; procedure, shortened: as §1
H4 [27] = assay: Tested for its cytotoxic effect on the growth of the cell strain H4 (8 x 10e 3 (MEM)) at 5 ug/mL dose; assay type: functional; procedure, shortened: as §1
MH1C1 [28] = assay: Tested for its cytotoxic effect on the growth of the cell strain MH1C1 (1 x 10e 4 (F 10+)) at 20 ug/mL dose; assay type: functional; procedure, shortened: as §1
GH4-C1 [29] = assay: Tested for its cytotoxic effect on the growth of the cell strain GH4C1 (8 x 10e 4 (F 10+)) at 5 ug/mL dose; assay type: functional, Rattus norvegicus; procedure, shortened: as §1
7800C1 cell line [30] = assay: Tested for its cytotoxic effect on the growth of the cell strain 7800C1 (1 x 10e 4 (MEM)) at 5 ug/mL dose; assay type: functional, Rattus norvegicus; procedure, shortened: as §1
MH1C1 [31] = assay: Tested for its cytotoxic effect on the growth of the cell strain MH1C1 (1 x 10e 4 (F 10+)) at 75 ug/mL dose; assay type: functional; procedure, shortened: as §1
GH3 [32] = assay: Tested for its cytotoxic effect on the growth of the cell strain GH3 (2 x 10e 4 (F 10+)) at 2 ug/mL dose; assay type: functional, Rattus norvegicus; procedure, shortened: as §1
R5 [33] = assay: Tested for its cytotoxic effect on the growth of the cell strain R5 (1 x 10e 3 (F 10+)) at 20 ug/mL dose; assay type: functional; procedure, shortened: as §1
7800C1 cell line [34] = assay: Tested for its cytotoxic effect on the growth of the cell strain 7800C1 (1 x 10e 4 (MEM)) at 20 ug/mL dose; assay type: functional, Rattus norvegicus; procedure, shortened: as §1
GH3 [35] = assay: Tested for its cytotoxic effect on the growth of the cell strain GH3 (2 x 10e 4 (F 10+)) at 5 ug/mL dose; assay type: functional, Rattus norvegicus; procedure, shortened: as §1
R5 [36] = assay: Tested for its cytotoxic effect on the growth of the cell strain R5 (1 x 10e 3 (F 10+)) at 75 ug/mL dose; assay type: functional; procedure, shortened: as §1
GH3 [37] = assay: Tested for its cytotoxic effect on the growth of the cell strain GH3 (2 x 10e 4 (F 10+)) at 75 ug/mL dose; assay type: functional, Rattus norvegicus; procedure, shortened: as §1
R5 [38] = assay: Tested for its cytotoxic effect on the growth of the cell strain R5 (1 x 10e 3 (F 10+)) at 2 ug/mL dose; assay type: functional; procedure, shortened: as §1
H4 [39] = assay: Tested for its cytotoxic effect on the growth of the cell strain H4 (8 x 10e 3 (MEM)) at 20 ug/mL dose; assay type: functional; procedure, shortened: as §1
H4 [40] = assay: Tested for its cytotoxic effect on the growth of the cell strain H4 (8 x 10e 3 (MEM)) at 2 ug/mL dose; assay type: functional; procedure, shortened: as §1
7800C1 cell line [41] = assay: Tested for its cytotoxic effect on the growth of the cell strain 7800C1 (1 x 10e 4 (MEM)) at 2 ug/mL dose; assay type: functional, Rattus norvegicus; procedure, shortened: as §1
7800C1 cell line [42] = assay: Tested for its cytotoxic effect on the growth of the cell strain 7800C1 (1 x 10e 4 (MEM)) at 75 ug/mL dose; assay type: functional, Rattus norvegicus; procedure, shortened: as §1
H4 [43] = assay: Tested for its reversal effect on growth of H4 cells at 5 ug/mL concentrations of L-aspargine and DL-threo-beta-fluoroaspartate; assay type: functional
H4 [44] = assay: Tested for its cytotoxic effect on the growth of the cell strain H4 (8 x 10e 3 (MEM)) at 75 ug/mL dose; assay type: functional; procedure, shortened: as §1
R5 [45] = assay: Tested for its cytotoxic effect on the growth of the cell strain R5 (1 x 10e 3 (F 10+)) at 5 ug/mL dose; assay type: functional; procedure, shortened: as §1
GH3 [46] = assay: Tested for its cytotoxic effect on the growth of the cell strain GH3 (2 x 10e 4 (F 10+)) at 20 ug/mL dose; assay type: functional, Rattus norvegicus; procedure, shortened: as §1
GH4-C1 [47] = assay: Tested for its cytotoxic effect on the growth of the cell strain GH4C1 (8 x 10e 4 (F 10+)) at 75 ug/mL dose; assay type: functional, Rattus norvegicus; procedure, shortened: as §1

SMILES: NC(=O)C(F)C(N)C(=O)O (racemic)
- Cell protein in untreated control (H4 [1]): 17%
- Cell protein (GH3 [2]): 14 ug dish-1
- Cell protein (GH4-C1 [3]): 16 ug dish-1
- Cell protein (MH1C1 [4]): 31 ug dish-1
- Cell protein (H4 [5]): 0 ug dish-1
- Cell protein (R5 [6]): 27 ug dish-1
- Cell protein (MH1C1 [7]): 55 ug dish-1
- Cell protein (GH4-C1 [8]): 35 ug dish-1
- Cell protein (7800C1 cell line [9]): 0 ug dish-1
- Cell protein (7800C1 cell line [10]): 15 ug dish-1
- Cell protein (R5 [11]): 85 ug dish-1
- Cell protein (H4 [12]): 0 ug dish-1
- Cell protein in untreated control (H4 [13]): 0%
- Cell protein (GH3 [14]): 36 ug dish-1

SMILES: NC(=O)C[C@H](N)C(=O)O [ASPARAGINE]
- Cell protein in untreated control (H4 (Rattus norvegicus) [15]): 103%
- Cell protein in untreated control (H4 (Rattus norvegicus) [16]): 100%

SMILES: N[C@@H](CC(=O)O)C(=O)O [ASPARTIC ACID]
- Activity [17]: 13.2 nM (10e6*cells)-1
- Activity [18]: 21 nM (10e6*cells)-1
- Recovery [19]: 83%
- Activity (GH4-C1 [20]): 1.1 nM (10e6*cells)-1
- Cell protein in untreated control (H4 (Rattus norvegicus) [15]): 115%
- Activity (MH1C1 [21]): 0.5 nM (10e6*cells)-1
- Activity (Jensen sarcoma): 0.4 nM (10e6*cells)-1
- Activity (H4 (Rattus norvegicus) [22]): 23.4 nM (10e6*cells)-1
- Cell protein in untreated control (H4 (Rattus norvegicus) [16]): 77%

SMILES: NC(C(=O)O)C(F)C(=O)O (racemic)
- Cell protein (MH1C1 [23]): 167 ug dish-1
- Cell protein (MH1C1 [24]): 154 ug dish-1
- Cell protein (GH4-C1 [25]): 36 ug dish-1
- Cell protein (GH4-C1 [26]): 96 ug dish-1
- Cell protein (H4 [27]): 9 ug dish-1
- Cell protein (MH1C1 [28]): 140 ug dish-1
- Cell protein (GH4-C1 [29]): 98 ug dish-1
- Cell protein (7800C1 cell line [30]): 9 ug dish-1
- Cell protein (MH1C1 [31]): 149 ug dish-1
- Cell protein (GH3 [32]): 69 ug dish-1
- Cell protein (R5 [33]): 50 ug dish-1
- Cell protein (7800C1 cell line [34]): 6 ug dish-1
- Cell protein (MH1C1 [7]): 159 ug dish-1
- Cell protein (GH3 [35]): 23 ug dish-1
- Cell protein (R5 [36]): 90 ug dish-1
- Cell protein (GH3 [37]): 61 ug dish-1
- Cell protein (GH4-C1 [8]): 126 ug dish-1
- Cell protein (7800C1 cell line [10]): 249 ug dish-1
- Cell protein (R5 [38]): 128 ug dish-1
- Cell protein (H4 [39]): 4 ug dish-1
- Cell protein (H4 [40]): 114 ug dish-1
- Cell protein (7800C1 cell line [41]): 10 ug dish-1
- Cell protein (7800C1 cell line [42]): 229 ug dish-1
- Cell protein (R5 [11]): 122 ug dish-1
- Cell protein in untreated control (H4 [43]): 0% and 5%
- Cell protein (H4 [12]): 150 ug dish-1
- Cell protein (H4 [44]): 156 ug dish-1
- Cell protein (R5 [45]): 98 ug dish-1
- Cell protein (GH3 [46]): 22 ug dish-1
- Cell protein (GH3 [14]): 104 ug dish-1
- Cell protein (GH4-C1 [47]): 126 ug dish-1
